# The source made the active and inactive calls. The rule behind the calls is not given here.
# Columns and labels:
# [1] = Cytotoxicity against human H460 cells incubated for 48 hrs by MTT assay; format: functional, cell-based; conditions: NCI-H460, 48 h
# Procedure, shortened: (§1)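 Human tumour lines (HL-60 leukemia, Hep3B liver, H460 lung, A498 renal, COLO205 colon, 2774 and SK-OV-3 ovarian) and normal Detroit 551 skin fibroblasts were exposed to a range of concentrations for 48 h. IC50 is the concentration giving 50% proliferation inhibition, as the mean of three independent determinations.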
# COLO 205 [2] = assay: Cytotoxicity against human COLO205 cells incubated for 48 hrs by MTT assay; format: functional, cell-based; conditions: COLO 205, 48 h; procedure, shortened: as §1
# Detroit 551 = assay: Cytotoxicity against human Detroit 551 cells incubated for 48 hrs by MTT assay; format: cell-based; conditions: Detroit 551, 48 h; procedure, shortened: as §1
# SK-OV-3 = assay: Cytotoxicity against human SKOV3 cells incubated for 48 hrs by MTT assay; format: functional, cell-based; conditions: SK-OV-3, 48 h; procedure, shortened: as §1
# [3] = Cytotoxicity against human Hep3B cells incubated for 48 hrs by MTT assay; format: functional, cell-based, Hep 3B2; procedure, shortened: as §1
# A498 = assay: Cytotoxicity against human A498 cells incubated for 48 hrs by MTT assay; format: functional, cell-based; conditions: A498, 48 h
# [4] = Cytotoxicity against human 2774 cells incubated for 48 hrs by MTT assay; format: functional, cell-based; procedure, shortened: as §1
# HL-60 [5] = assay: Cytotoxicity against human HL60 cells incubated for 48 hrs by MTT assay; format: functional, cell-based; conditions: HL-60, 48 h; procedure, shortened: as §1
# COLO 205 [6] = assay: Cytotoxicity against human COLO205 cells; format: functional, cell-based
# HL-60 [7] = assay: Cytotoxicity against human HL60 cells; format: functional, cell-based
# HL-60 [8] = assay: Induction of apoptosis in human HL60 cells assessed as upregulation of caspase-3 protein expression at 5 uM incubated for 24 hrs and 48 hrs by Western blotting method; format: functional, cell-based
# Procedure, shortened: (§2)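 HL-60 cells were exposed to 5 μM for 24 and 48 h. Lysates were immunoblotted for Fas, DR4, DR5, FasL, TRAIL, Bax, Bcl-2, caspase-9, caspase-3 and PARP (cleavage), with β-actin as loading control.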
# HL-60 [9] = assay: Increase in TRAIL protein expression in human HL60 cells at 5 uM incubated for 24 hrs and 48 hrs by Western blotting method; format: functional, cell-based; procedure, shortened: as §2
# HL-60 [10] = assay: Induction of apoptosis in human HL60 cells assessed as upregulation of caspase-9 protein expression at 5 uM incubated for 24 hrs and 48 hrs by Western blotting method; format: functional, cell-based; procedure, shortened: as §2
# HL-60 [11] = assay: Induction of apoptosis in human HL60 cells assessed as late apoptotic cells level at 5 uM incubated for 24 hrs by annexin V/propidium iodide staining based flow cytometry (reference value: 0.4%); format: functional
# HL-60 [12] = assay: Induction of apoptosis in human HL60 cells assessed as late apoptotic cells level at 5 uM incubated for 48 hrs by annexin V/propidium iodide staining based flow cytometry (reference value: 0.4%); format: functional
# HL-60 [13] = assay: Induction of cell cycle arrest in human HL60 cells assessed as accumulation at G0/G1 phase at 10 uM incubated for 48 hrs by propidium iodide staining based flow cytometry (reference value: 39.51%); format: functional
# HL-60 [14] = assay: Induction of cell cycle arrest in human HL60 cells assessed as accumulation at S phase at 1 uM incubated for 48 hrs by propidium iodide staining based flow cytometry (reference value: 43.72%); format: functional
# HL-60 [15] = assay: Induction of apoptosis in human HL60 cells assessed as induction of AIF protein release into cytosol at 5 uM incubated for 24 hrs and 48 hrs by Western blotting method; format: functional, cell-based
# HL-60 [16] = assay: Induction of apoptosis in human HL60 cells assessed as early apoptotic cells level at 5 uM incubated for 48 hrs by annexin V/propidium iodide staining based flow cytometry (reference value: 0%); format: functional
# HL-60 [17] = assay: Induction of cell cycle arrest in human HL60 cells assessed as accumulation at G0/G1 phase at 1 uM incubated for 48 hrs by propidium iodide staining based flow cytometry (reference value: 39.51%); format: functional
# HL-60 [18] = assay: Increase in DR5 protein expression in human HL60 cells at 5 uM incubated for 24 hrs and 48 hrs by Western blotting method; format: functional, cell-based; procedure, shortened: as §2
# HL-60 [19] = assay: Induction of cell cycle arrest in human HL60 cells assessed as accumulation at subG1 phase at 1 uM incubated for 48 hrs by propidium iodide staining based flow cytometry (reference value: 2.5%); format: functional
# HL-60 [20] = assay: Induction of apoptosis in human HL60 cells assessed as induction of PARP cleavage at 5 uM incubated for 24 hrs and 48 hrs by Western blotting method; format: functional, cell-based; procedure, shortened: as §2
# HL-60 [21] = assay: Induction of cell morphology changes in human HL60 cells assessed as induction of nuclear shrinkage at 5 uM incubated for 24 hrs by a phase-contrast microscopy; format: functional, cell-based
# Procedure, shortened: (§3)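 HL-60 cells were treated at 1, 5 and 10 μM for 24 h and 48 h and examined microscopically for nuclear shrinkage and apoptotic bodies.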
# HL-60 [22] = assay: Induction of cell cycle arrest in human HL60 cells assessed as accumulation at S phase at 10 uM incubated for 48 hrs by propidium iodide staining based flow cytometry (reference value: 43.72%); format: functional
# HL-60 [23] = assay: Induction of cell cycle arrest in human HL60 cells assessed as accumulation at G0/G1 phase at 5 uM incubated for 48 hrs by propidium iodide staining based flow cytometry (reference value: 39.51%); format: functional
# HL-60 [24] = assay: Induction of cell cycle arrest in human HL60 cells assessed as accumulation at subG1 phase at 10 uM incubated for 48 hrs by propidium iodide staining based flow cytometry (reference value: 2.5%); format: functional
# HL-60 [25] = assay: Induction of apoptosis in human HL60 cells assessed as increase in Bax protein level at 5 uM incubated for 24 hrs and 48 hrs by Western blotting method; format: functional, cell-based; procedure, shortened: as §2
# HL-60 [26] = assay: Increase in DR4 protein expression in human HL60 cells at 5 uM incubated for 24 hrs and 48 hrs by Western blotting method; format: functional, cell-based; procedure, shortened: as §2
# HL-60 [27] = assay: Induction of cell cycle arrest in human HL60 cells assessed as accumulation at G2/M phase at 10 uM incubated for 48 hrs by propidium iodide staining based flow cytometry (reference value: 16.77%); format: functional
# HL-60 [28] = assay: Induction of cell cycle arrest in human HL60 cells assessed as accumulation at G2/M phase at 5 uM incubated for 48 hrs by propidium iodide staining based flow cytometry (reference value: 16.77%); format: functional
# HL-60 [29] = assay: Induction of apoptosis in human HL60 cells assessed as induction of endonuclease-G protein release into cytosol at 5 uM incubated for 24 hrs and 48 hrs by Western blotting method; format: functional, cell-based
# HL-60 [30] = assay: Induction of cell morphology changes in human HL60 cells assessed as induction of appearance apoptotic bodies at 5 uM incubated for 24 hrs by a phase-contrast microscopy; format: functional, cell-based; procedure, shortened: as §3
# HL-60 [31] = assay: Induction of cell cycle arrest in human HL60 cells assessed as accumulation at S phase at 5 uM incubated for 48 hrs by propidium iodide staining based flow cytometry (reference value: 43.72%); format: functional
# HL-60 [32] = assay: Induction of cell cycle arrest in human HL60 cells assessed as accumulation at subG1 phase incubated for 48 hrs by propidium iodide staining based flow cytometry; format: functional
# HL-60 [33] = assay: Increase in FasL protein expression in human HL60 cells at 5 uM incubated for 24 hrs and 48 hrs by Western blotting method; format: functional, cell-based; procedure, shortened: as §2
# HL-60 [34] = assay: Induction of apoptosis in human HL60 cells assessed as early apoptotic cells level at 5 uM incubated for 24 hrs by annexin V/propidium iodide staining based flow cytometry (reference value: 0%); format: functional
# HL-60 [35] = assay: Induction of apoptosis in human HL60 cells assessed as induction of Apaf-1 protein release into cytosol at 5 uM incubated for 24 hrs and 48 hrs by Western blotting method; format: functional, cell-based
# HL-60 [36] = assay: Induction of cell cycle arrest in human HL60 cells assessed as accumulation at G2/M phase at 1 uM incubated for 48 hrs by propidium iodide staining based flow cytometry (reference value: 16.77%); format: functional
# HL-60 [37] = assay: Increase in Fas protein expression in human HL60 cells at 5 uM incubated for 24 hrs and 48 hrs by Western blotting method; format: functional, cell-based; procedure, shortened: as §2
# HL-60 [38] = assay: Induction of apoptosis in human HL60 cells assessed as reduction in Bcl-2 protein level at 5 uM incubated for 24 hrs and 48 hrs by Western blotting method; format: functional, cell-based; procedure, shortened: as §2
# HL-60 [39] = assay: Induction of cell cycle arrest in human HL60 cells assessed as accumulation at subG1 phase at 5 uM incubated for 48 hrs by propidium iodide staining based flow cytometry (reference value: 2.5%); format: functional
# HL-60 [40] = assay: Induction of apoptosis in human HL60 cells assessed as induction of cytochrome-c protein release into cytosol at 5 uM incubated for 24 hrs and 48 hrs by Western blotting method; format: functional, cell-based
compound,measurement,setting,value
CCOC(=O)c1cc2c3ccccc3n(Cc3ccc(Cl)cc3)c2cn1,IC50,[1],> 100 µM
same,IC50,COLO 205 [2],> 100 µM
same,IC50,Detroit 551,> 100 µM
same,IC50,SK-OV-3,2.9 µM
same,IC50,[3],> 100 µM
same,IC50,A498,> 100 µM
same,IC50,[4],16.4 µM
same,IC50,HL-60 [5],> 100 µM
CCOC(=O)c1cc2c3ccccc3n(Cc3cc(OC)cc(OC)c3)c2cn1,IC50,[1],> 100 µM
same,IC50,COLO 205 [2],> 100 µM
same,IC50,Detroit 551,> 100 µM
same,IC50,SK-OV-3,24.4 µM
same,IC50,[3],> 100 µM
same,IC50,A498,> 100 µM
same,IC50,[4],> 100 µM
same,IC50,HL-60 [5],> 100 µM
COc1cc(Cn2c3ccc(C(C)=O)cc3c3cccnc32)cc(OC)c1OC,IC50,COLO 205 [6],520 nM
same,IC50,HL-60 [7],30 nM
CCOC(=O)c1cc2c3ccccc3n(Cc3ccncc3)c2cn1,IC50,COLO 205 [2],> 100 µM
same,IC50,SK-OV-3,> 100 µM
same,IC50,A498,> 100 µM
same,IC50,[4],> 100 µM
COc1ccccc1Cn1c2ccccc2c2cc(C(=O)O)ncc21,Activity,HL-60 [8],Active
same,IC50,[1],8 µM
same,Activity,HL-60 [9],inactive
same,Activity,HL-60 [10],Active
same,Activity,HL-60 [11],27.9%
same,Activity,HL-60 [12],38.6%
same,Activity,HL-60 [13],55.62%
same,IC50,COLO 205 [2],32.5 µM
same,Activity,HL-60 [14],49.22%
same,Activity,HL-60 [15],Active
same,IC50,Detroit 551,> 100 µM
same,Activity,HL-60 [16],46.6%
same,Activity,HL-60 [17],34.67%
same,IC50,SK-OV-3,21.4 µM
same,Activity,HL-60 [18],inactive
same,Activity,HL-60 [19],9.83%
same,Activity,HL-60 [20],Active
same,Activity,HL-60 [21],Active
same,Activity,HL-60 [22],39.4%
same,Activity,HL-60 [23],37.39%
same,Activity,HL-60 [24],17.79%
same,IC50,[3],6.7 µM
same,IC50,A498,7.5 µM
same,Activity,HL-60 [25],Active
same,Activity,HL-60 [26],inactive
same,Activity,HL-60 [27],4.98%
same,Activity,HL-60 [28],12.42%
same,Activity,HL-60 [29],Active
same,Activity,HL-60 [30],Active
same,Activity,HL-60 [31],50.19%
same,Activity,HL-60 [32],Dose-dependent effect
same,Activity,HL-60 [33],inactive
same,Activity,HL-60 [34],37.9%
same,Activity,HL-60 [35],Active
same,Activity,HL-60 [36],16.11%
same,Activity,HL-60 [37],inactive
same,IC50,[4],12.6 µM
same,Activity,HL-60 [38],Active
same,Activity,HL-60 [39],14.55%
same,IC50,HL-60 [5],4 µM
same,Activity,HL-60 [40],Active
